# Rows were chosen to be rich in hits. Some 2.3% of all compounds tested hit in one or more screens of this group.
# T cruzi repl: inhibitors of intracellular T. cruzi growth, primary screen, luminescence, NIH3T3 host cells. inhibition, % (no concentration beside the values). AID 1885, 2009. T. cruzi beta-gal in NIH3T3, 90 h. 300,000 compounds, 1.4% hits;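 active means mean inhibition across valid replicates above about 55%, limit read from the data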;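 further: signal also drops with host cell toxicity which is not excluded here; 0% = plate median of DMSO wells and 100% = zero luminescence signal; higher percent means less beta-gal luminescence so fewer parasites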
#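 System: mouse NIH/3T3 fibroblasts infected with β-gal-expressing T. cruzi Tulahuen C4 / Input: NIH/3T3 cells, 5,000 per well / Buffer or medium: Low-serum DMEM with 2% FBS / Probe or stimulus: 5000 reporter trypomastigotes per well / Schedule: ≥90 h infection period, 3 h prior cell attachment / Measured by: GalScreen luminescence, 60 min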
# Beta cell apopt: inhibitors of cytokine-induced beta cell apoptosis, primary screen, luminescence; INS-1E cytokine-induced death, ATP luminescence, 48 h; percent of positive-control rescue, neutral wells zero; protection from apoptosis, % (no concentration beside the values); 300,000 compounds, 0.8% hits; AID 435005, 2010;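 active means Every replicate reaches about 75%, or at least half do and their mean reaches it too, limit read from the data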;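 further: 0% = cytokine-treated negative control wells and 100% = positive control rescue; higher means more ATP so stronger rescue from cytokine killing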
# KLF5 inh: KLF5 expression inhibitors, primary screen, DLD-1 cells, luminescence; DLD-1 KLF5 promoter-luciferase reporter; inhibition, % at 5 µM; 290,000 compounds, 0.23% hits; AID 1700, 2009;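 active means inhibition above a per-plate limit of that plate's mean compound inhibition plus 3 SD, cut at about 60% in these data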;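 further: 0% = DMSO wells and 100% = LY294002 at 200 µM; higher means less KLF5 promoter-driven luciferase light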
# HIF act: HIF pathway transcriptional activators, primary screen, cell-based, U2OS HRE-luciferase, luminescence. 300,000 compounds, 0.32% hits. AID 1910, 2009. activation, % at 7.5 µM (by protocol). U2OS HRE-luciferase reporter; normalized: DMSO 0%, desferrioxamine 100%;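 active means mean activation of at least 10% of the iron chelator positive control signal, with at least half of replicates also reaching 10%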
# Bfl-1 A1 inh: caspase 3/7 activation in MEF A1-2A-BIM cells, primary screen, A1 inhibitor project, cell-based, luminescence, HTS; Caspase-Glo 3/7 luminescence, 3 h; percent of clofoctol response, vehicle zero; AID 2462, 2010; caspase activation, % (concentration not given with the values); 330,000 compounds, 0.066% hits;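 active means over half of replicate activation scores above 10%, or exactly half above 10 with the replicate mean above 10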
# KLF5 confirm: KLF5 expression inhibitors, confirmation, DLD-1 cells, luminescence | shares compounds with KLF5 inh | DLD-1 KLF5 promoter firefly luciferase reporter | inhibition, % at 4 µM | 610 compounds, 79% hits | AID 1834, 2009;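 active means inhibition above a set limit taken from the earlier primary screen, cut at about 63% in these data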;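 further: 0% = DMSO wells and 100% = LY294002 at 200 µM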
# IEC-6 tox trip: cytotoxicity in rat IEC-6 cells, cytotoxicity control for KLF5 inhibitor project, cell-based, luminescence, triplicate. shares compounds with KLF5 inh. IEC-6 rat intestinal cells, viability luminescence. inhibition, % at 4 µM. 610 compounds, 56% hits. AID 1905, 2009; in the data active means inhibition above about 23%;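 further: cells exposed to compounds for 48 hours before viability read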
# Starred values were filed as active, the others as inactive; ? = inconclusive; . = not tested or not shown.
SMILES,T cruzi repl,Beta cell apopt,KLF5 inh,HIF act,Bfl-1 A1 inh,KLF5 confirm,IEC-6 tox trip
CC(C)(C)n1nnnc1C(c1ccc(Cl)cc1)N(Cc1cccnc1)Cc1ccco1 (stereo unspecified),39,-1,-9,0,0,.,.
CN(CC(=O)Nc1ccc(F)cc1)CC(=O)N1CCCCCC1,.,-2,.,.,0,.,.
O=c1nccc(N/N=C/c2ccccc2O)[nH]1,-1,125*,88*,2,-13,-4,11
NC(=S)N/N=C/c1ccc(Br)o1,19,-1,-6,0,-1,.,.
O=C(CN1C2=NCCCN2c2ccccc21)c1cccc(Br)c1,14,1,-31,0,0,.,.
C/C(=N\NC(=O)c1ccccc1NC(=O)c1ccc(Cl)cc1)c1ccncc1,-29,102*,65*,1,-8,107*,67*
CCOC(=O)c1cc(-c2ccc(OC)cc2)n(CCC(=O)NC2CCN(Cc3ccccc3)CC2)c1C,45,6,-27,0,0,.,.
CCCN(CC(=O)Nc1ccccc1C)C(=O)c1nn(CC)c(=O)c2ccccc12,.,0,.,.,0,.,.
CCn1c2ccccc2c2cc(NC(=O)c3cc(OC)c(OC)c(OC)c3)ccc21,57*,.,83*,-56,0,89*,86*
COc1cccc(/C=N/Nc2ncccc2[N+](=O)[O-])c1OC,-4,9,81*,-5,-7,30,23*
O=[N+]([O-])c1ccc(O)c(/C=N/Nc2ccc(Cl)nn2)c1,84*,110*,67*,64*,1,76*,38*
Cc1ccc(S(=O)(=O)Cc2ccc(C(=O)N3CCN(c4cccc(C)c4C)CC3)o2)cc1,-35,30,64*,0,0,68*,57*
CCOc1ccccc1OCCCC(=O)Nc1cccc(-n2cnnn2)c1C,.,2,.,.,-1,.,.
CSc1nnc(NC(=O)c2ccc3c(c2)OCO3)s1,1,2,75*,-4,-14,62,-2
COC(=O)c1cc(C(=O)N2CCN(c3cccc(C)c3C)CC2)cc([N+](=O)[O-])c1,-28,2,47,1,0,.,.
O=C(N/N=C(\c1ccccc1)c1cccnc1)c1cccc(F)c1,26,108*,68*,89*,1,84*,75*
CCOC(=O)CN1C2=NCCN2c2ccccc21,-6,-7,79*,0,1,3,8
CN1CCN(c2ccccc2NC(=O)c2ccc(-c3ccc(Cl)c(Cl)c3)o2)CC1,39,30,-12,1,0,.,.
COc1ccc(C(=O)NNC(=O)COc2ccc(Cl)cc2)c(OC)c1,-13,-2,-32,-1,2,.,.
CN1CCN(CCCNC(=O)c2ccc(/C=C3\Oc4ccccc4N(Cc4ccccc4F)C3=O)cc2)CC1,25,5,-13,-1,0,.,.
O=C(N/N=C/c1cc(Cl)ccc1O)c1cccnc1,0,86*,79*,3,-2,89*,16
Cc1c(/C=N\NC(=O)C2COc3ccccc3O2)c2ccccc2n1C (stereo unspecified),2,-4,74*,0,0,82*,75*
O=C(COc1ccccc1F)NCC(c1ccc(F)cc1)N1CCOCC1 (stereo unspecified),.,-2,.,.,0,.,.
COc1cc(-c2nnc3n2N=C(c2ccccc2)CS3)cc(OC)c1OC,33,21,79*,-1,0,73*,69*
CCCCCCCCCn1ccc(=N)cc1,30,116*,72*,1,-1,62*,55*
SMILES,T cruzi repl,Beta cell apopt,KLF5 inh,HIF act,Bfl-1 A1 inh,KLF5 confirm,IEC-6 tox trip
O=C(COC(=O)c1cccc(S(=O)(=O)N2CCOCC2)c1)NCCc1ccccc1,-9,0,-31,0,1,.,.
CC1(C)N=C(N)N=C(N)N1c1ccc(OCCCOc2ccccc2)c(Cl)c1,51,103*,77*,-2,0,73*,66*
CC(=O)CSc1nc2ccc(Nc3nc(N4CCOCC4)nc(N4CCOCC4)n3)cc2s1,52,2,-59,0,0,.,.
CCN(CC)c1ccc(-c2nn3c(-c4ccccc4OC)nnc3s2)cc1,42,57,80*,1,2,91*,72*
Cc1cc(C(=O)COC(=O)c2ccccc2O)c(C)n1Cc1cccs1,8,8,81*,-3,-8,78*,-10
CN1CCN(CCCNC(=O)c2ccc(/C=C3\Sc4ccccc4N(Cc4ccc(F)cc4)C3=O)cc2)CC1,?,.,-18,-2,.,.,.
Cc1ccccc1NC(=O)c1cccc(Cn2cc(Br)c([N+](=O)[O-])n2)c1,48,5,-10,0,1,.,.
O=C(O)c1cc(NC(=O)c2cccc(C(=O)Nc3cc(C(=O)O)cc(C(=O)O)c3)c2)cc(C(=O)O)c1,-9,-6,-38,-2,2,.,.
Cc1csc(NC(=O)c2cc3c(s2)CCCCC3)n1,22,26,72*,-4,-14,52,-1
COc1cccc(/C=N/Nc2ccc([N+](=O)[O-])cn2)c1O,25,119*,85*,50*,-9,72*,7
COc1cccc(Cn2c(NCc3cccnc3)nc3c2c(=O)n(C)c(=O)n3C)c1,-15,9,84*,-2,1,97*,70*
O=C(COc1cc2oc(=O)c3c(c2cc1Cl)CCC3)NCc1ccncc1,-3,6,-16,0,1,.,.
CN1CCN(c2ccc(-c3ccc4ccccc4n3)cc2)CC1,44,.,99*,-6,.,104*,-6
c1ccc(CCc2nn3c(Cn4nnc5ccccc54)nnc3s2)cc1,-10,-2,-19,1,1,.,.
COc1cccc(C(=S)N2CCCC2)c1OC,0,-1,-53,0,?,.,.
O=C(COC(=O)C1CCCCC1)Nc1cccc(Br)c1,.,-7,.,.,0,.,.
COc1ccccc1C(=O)Nc1cccc2c1CCCC2,7,.,-15,0,0,.,.
O=C(Nc1ccc(S(=O)(=O)N2CCOCC2)cc1)c1ccc([N+](=O)[O-])o1,44,68,99*,1,1,5,8
COc1cccc(/C=N/Nc2ccnc(=O)[nH]2)c1O,-13,93*,81*,0,-12,11,8

# Bioassay records from PubChem.
